From PMC3589814 (Journal of molecular biology, 2012)

Assays:
Experiment in all cases: isothermal titration calorimetry
Type in all cases: binding
ScRR1 [1] = target: T1, ScRR1 (Saccharomyces cerevisiae, UniProt P21524)
T1 sequence (P21524 1-888): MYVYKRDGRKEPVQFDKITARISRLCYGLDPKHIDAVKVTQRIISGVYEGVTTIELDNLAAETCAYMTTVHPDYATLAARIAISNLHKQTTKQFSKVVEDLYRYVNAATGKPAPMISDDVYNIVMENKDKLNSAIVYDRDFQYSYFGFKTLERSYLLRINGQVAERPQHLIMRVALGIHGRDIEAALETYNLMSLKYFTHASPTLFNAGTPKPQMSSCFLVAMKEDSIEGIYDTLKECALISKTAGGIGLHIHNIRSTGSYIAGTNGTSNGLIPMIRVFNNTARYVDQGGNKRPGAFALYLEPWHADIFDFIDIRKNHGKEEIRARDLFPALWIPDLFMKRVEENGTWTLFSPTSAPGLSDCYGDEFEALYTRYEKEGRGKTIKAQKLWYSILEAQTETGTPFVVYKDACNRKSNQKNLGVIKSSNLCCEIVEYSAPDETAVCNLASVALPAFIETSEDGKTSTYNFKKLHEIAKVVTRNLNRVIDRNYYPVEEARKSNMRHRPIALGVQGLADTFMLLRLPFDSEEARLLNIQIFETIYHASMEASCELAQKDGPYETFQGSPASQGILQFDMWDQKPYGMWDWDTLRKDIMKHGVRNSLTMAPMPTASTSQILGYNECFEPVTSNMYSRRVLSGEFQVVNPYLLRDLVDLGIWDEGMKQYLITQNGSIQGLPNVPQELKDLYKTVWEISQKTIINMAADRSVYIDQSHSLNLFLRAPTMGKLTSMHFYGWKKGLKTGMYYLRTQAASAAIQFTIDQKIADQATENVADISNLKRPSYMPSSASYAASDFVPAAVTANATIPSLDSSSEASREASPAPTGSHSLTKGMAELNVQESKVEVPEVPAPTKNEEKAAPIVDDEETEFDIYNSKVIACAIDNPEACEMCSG
How it was run: (§1)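 Yeast RR1 (wild type or loop 2 mutant) in the ITC cell at 25 °C, in 50 mM Hepes pH 7.0 with 5 mM MgCl₂, 5 mM DTT and 5% glycerol (20 µM protein for wild type). Titrant was 0.5 mM dGTP. For ADP binding the protein was pre-saturated with dGTP (500 µM); for CDP binding it was pre-saturated with AMPPNP. Blank-corrected heats were fitted to a one-site model, and Kd was taken from the association constant.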

ScRR1 [2] = target: ScRR1 (Saccharomyces cerevisiae, UniProt P21524, Q288A)
How it was run: as §1

ScRR1 [3] = target: ScRR1 (Saccharomyces cerevisiae, UniProt P21524, R293A)
How it was run: as §1

ScRR1 (Saccharomyces cerevisiae, UniProt P21524, R293A), sequence (P21524 whole entry R293A): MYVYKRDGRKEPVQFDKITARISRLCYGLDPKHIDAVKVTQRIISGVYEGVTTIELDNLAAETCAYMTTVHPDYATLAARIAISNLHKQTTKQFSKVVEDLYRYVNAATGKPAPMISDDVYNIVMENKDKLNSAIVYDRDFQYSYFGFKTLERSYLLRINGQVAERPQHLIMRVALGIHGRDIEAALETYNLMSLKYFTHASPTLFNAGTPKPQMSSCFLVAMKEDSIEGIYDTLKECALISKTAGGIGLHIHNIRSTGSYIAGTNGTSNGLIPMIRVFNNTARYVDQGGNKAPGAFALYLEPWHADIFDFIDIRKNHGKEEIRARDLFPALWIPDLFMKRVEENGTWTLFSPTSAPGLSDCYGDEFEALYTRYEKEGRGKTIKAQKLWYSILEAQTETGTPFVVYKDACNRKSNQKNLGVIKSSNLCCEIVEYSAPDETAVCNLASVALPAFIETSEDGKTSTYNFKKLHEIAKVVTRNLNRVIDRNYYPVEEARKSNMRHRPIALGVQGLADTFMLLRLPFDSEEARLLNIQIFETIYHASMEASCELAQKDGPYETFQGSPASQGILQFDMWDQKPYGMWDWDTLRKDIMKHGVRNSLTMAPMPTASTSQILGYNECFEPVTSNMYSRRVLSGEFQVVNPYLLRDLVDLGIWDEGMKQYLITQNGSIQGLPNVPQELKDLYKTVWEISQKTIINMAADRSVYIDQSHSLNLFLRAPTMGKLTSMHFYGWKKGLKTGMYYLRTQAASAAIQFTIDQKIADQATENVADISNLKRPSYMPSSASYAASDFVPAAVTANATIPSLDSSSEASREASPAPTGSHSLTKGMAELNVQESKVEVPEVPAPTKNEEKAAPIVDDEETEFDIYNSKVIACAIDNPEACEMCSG
ScRR1 (Saccharomyces cerevisiae, UniProt P21524, Q288A), sequence (P21524 whole entry Q288A): as the sequence (P21524 whole entry R293A) above, with Q288A, A293R counted along it

- Kd (ScRR1 [1]): 270 nM
- Kd (ScRR1 [2]): 520 nM
- Kd (ScRR1 [3]): 570 nM
SMILES: Nc1nc2c(ncn2[C@H]2C[C@H](O)[C@@H](COP(=O)(O)OP(=O)(O)OP(=O)(O)O)O2)c(=O)[nH]1 [dGTP]
